Reference: ChEMBL document CHEMBL3297654, “Synthesis, antimicrobial and cytotoxic activities, and structure-activity relationships of gypsogenin derivatives against human cancer cells” (Eur J Med Chem, 2014)
Calls of active or inactive are those of the source. No cut-off for these calls is given here.

Legend:
Candida tropicalis = assay: Antimicrobial activity against Candida tropicalis assessed as zone of inhibition at 100 mg for 24 hrs at 30 degC by disk diffusion test; format: functional, organism-based
Outline: (§1)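 Yeast well-diffusion assay on Mueller Hinton agar following NCCLS disc susceptibility procedure. Compound stocks were 1000 µg/mL in DMSO. Yeast broth cultures (18–24 h) were adjusted to 0.5 McFarland, about 1×10^6 cells/mL. A 6 mm well was loaded with 30 µL compound. Plates were incubated at 30 °C for 24 h, and inhibition zones were measured in mm. C. glabrata and C. tropicalis were precultured in malt extract broth.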

Cyberlindnera jadinii = assay: Antimicrobial activity against Candida utilis ATCC 9950 assessed as zone of inhibition at 100 mg for 24 hrs at 30 degC by disk diffusion test; format: functional, organism-based; outline: as §1
Saccharomyces cerevisiae = assay: Antimicrobial activity against Saccharomyces cerevisiae ATCC 9763 assessed as zone of inhibition at 100 mg for 24 hrs at 30 degC by disk diffusion test; format: functional, organism-based; outline: as §1
Nakaseomyces glabratus = assay: Antimicrobial activity against Candida glabrata assessed as zone of inhibition at 100 mg for 24 hrs at 30 degC by disk diffusion test; format: functional, organism-based; outline: as §1
Enterococcus faecalis [1] = assay: Antimicrobial activity against Enterococcus faecalis ATCC 29212 assessed as zone of inhibition at 10 mg for 24 hrs at 37 degC by disk diffusion test; format: functional
Outline: (§2)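 Agar well diffusion following NCCLS disc susceptibility guidance. Compounds were held as 1000 µg/mL stocks in DMSO. Broth cultures (18–24 h) were adjusted to 0.5 McFarland (1×10^8 cells/mL) and spread on Mueller Hinton agar. A 6 mm well was cut and filled with 30 µL compound. Plates were incubated 24 h at 37 °C, and the inhibition zone diameter was measured in mm.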

[2] = test system: Staphylococcus epidermidis; assay: Antimicrobial activity against Staphylococcus epidermidis ATCC 12228 assessed as zone of inhibition at 10 mg for 24 hrs at 37 degC by disk diffusion test; format: functional
Staphylococcus aureus = assay: Antimicrobial activity against Staphylococcus aureus ATCC 25923 assessed as zone of inhibition at 10 mg for 24 hrs at 37 degC by disk diffusion test; format: functional
Bacillus thuringiensis = assay: Antimicrobial activity against Bacillus thuringiensis assessed as zone of inhibition at 10 mg for 24 hrs at 30 degC by disk diffusion test; format: functional, organism-based
Outline: (§3)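 Well diffusion on Mueller Hinton agar per NCCLS disc susceptibility tests. DMSO stocks were 1000 µg/mL. Bacterial broth cultures (18–24 h) were adjusted to 0.5 McFarland, about 1×10^8 cells/mL. A 6 mm well received 30 µL compound. Incubation was 24 h at 30 °C, and zone diameters were read in mm. B. thuringiensis was a fecal clinical isolate grown in nutrient broth.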

Bacillus subtilis [3] = assay: Antimicrobial activity against Bacillus subtilis ATCC 6633 assessed as zone of inhibition at 10 mg by disk diffusion test; format: functional, organism-based
Salmonella typhimurium = assay: Antimicrobial activity against Salmonella typhimurium ATCC 14028 assessed as zone of inhibition at 10 mg for 24 hrs at 37 degC by disk diffusion test; format: functional; conditions: Salmonella enterica subsp. enterica serovar Typhimurium
Bacillus cereus = assay: Antimicrobial activity against Bacillus cereus ATCC 11778 assessed as zone of inhibition at 10 mg for 24 hrs at 30 degC by disk diffusion test; format: functional, organism-based; outline: as §3
Klebsiella pneumoniae = assay: Antimicrobial activity against Klebsiella pneumoniae ATCC 13882 assessed as zone of inhibition at 10 mg for 24 hrs at 37 degC by disk diffusion test; format: functional, organism-based; outline: as §2
Micrococcus luteus [4] = assay: Antimicrobial activity against Micrococcus luteus ATCC 9341 assessed as zone of inhibition at 10 mg for 24 hrs at 30 degC by disk diffusion test; format: functional
Escherichia coli = assay: Antimicrobial activity against Escherichia coli ATCC 25922 assessed as zone of inhibition at 10 mg for 24 hrs at 37 degC by disk diffusion test; format: functional, organism-based
Pseudomonas aeruginosa = assay: Antimicrobial activity against Pseudomonas aeruginosa ATCC 35032 assessed as zone of inhibition at 10 mg for 24 hrs at 37 degC by disk diffusion test; format: functional, organism-based; outline: as §2
Proteus vulgaris = assay: Antimicrobial activity against Proteus vulgaris ATCC 33420 assessed as zone of inhibition at 10 mg by disk diffusion test; format: functional, organism-based
SAOS-2 [5] = assay: Induction of apoptosis in human Saos2 cells at 0.5 uM after 48 hrs by Hoechst 33258/propidium iodide staining based phase contrast microscopic analysis; format: functional
Outline: (§4)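 Cells in 48-well plates treated with 0.5, 10, 20 or 40 µM for 24 and 48 h. Values are read at 48 h, 20 µM for test agents and 0.5 µM for controls. Staining is Hoechst 33258/propidium iodide double staining with fluorescence microscopy. Blue nuclei are viable or early-to-mid apoptotic, and pink nuclei are late apoptotic or necrotic. Apoptosis and necrosis are scored from chromatin condensation as % of cells. Cells are grown at 37 °C in 5% CO2 in RPMI, DMEM or McCoy's 5A with 10–15% heat-inactivated FCS.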

SAOS-2 [6] = assay: Induction of necrosis in human Saos2 cells at 0.5 uM after 48 hrs by Hoechst 33258/propidium iodide staining based phase contrast microscopic analysis; format: functional; outline: as §4
Caco-2 [7] = assay: Induction of apoptosis in human Caco2 cells at 0.5 uM after 48 hrs by Hoechst 33258/propidium iodide staining based phase contrast microscopic analysis; format: functional; outline: as §4
HL-60 [8] = assay: Antiproliferative activity against human HL60 cells after 24 and 72 hrs by MTT assay; format: functional, cell-based
Outline: (§5)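 ATCC human cell lines are kept in RPMI, DMEM or McCoy's 5A with 10–15% heat-inactivated FCS at 37 °C and 5% CO2. They are seeded at 1×10^4–1×10^5 cells/mL in 48-well plates and exposed to 0.5, 10, 20 or 40 µM. Viability is read by MTT (590 nm) at 24 and 72 h. Growth is expressed relative to untreated cells and IC50 is fitted, in triplicate.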

HL-60 [9] = assay: Induction of necrosis in human HL60 cells at 0.5 uM after 48 hrs by Hoechst 33258/propidium iodide staining based phase contrast microscopic analysis; format: functional; outline: as §4
[10] = Antiproliferative activity against human Saos2 cells after 24 and 72 hrs by MTT assay; format: functional, cell-based; conditions: SAOS-2; outline: as §5
HT-29 [11] = assay: Antiproliferative activity against human HT-29 cells after 24 and 72 hrs by MTT assay; format: functional, cell-based; outline: as §5
MCF7 [12] = assay: Induction of necrosis in human MCF7 cells at 0.5 uM after 48 hrs by Hoechst 33258/propidium iodide staining based phase contrast microscopic analysis; format: functional; outline: as §4
Caco-2 [13] = assay: Induction of necrosis in human Caco2 cells at 0.5 uM after 48 hrs by Hoechst 33258/propidium iodide staining based phase contrast microscopic analysis; format: functional; outline: as §4
HeLa [14] = assay: Induction of necrosis in human HeLa cells at 0.5 uM after 48 hrs by Hoechst 33258/propidium iodide staining based phase contrast microscopic analysis; format: functional; outline: as §4
HeLa [15] = assay: Induction of apoptosis in human HeLa cells at 0.5 uM after 48 hrs by Hoechst 33258/propidium iodide staining based phase contrast microscopic analysis; format: functional; outline: as §4
Caco-2 [16] = assay: Antiproliferative activity against human Caco2 cells after 24 and 72 hrs by MTT assay; format: functional, cell-based; outline: as §5
HL-60 [17] = assay: Induction of apoptosis in human HL60 cells at 0.5 uM after 48 hrs by Hoechst 33258/propidium iodide staining based phase contrast microscopic analysis; format: functional; outline: as §4
MCF7 [18] = assay: Antiproliferative activity against human MCF7 cells after 24 and 72 hrs by MTT assay; format: functional, cell-based; outline: as §5
HT-29 [19] = assay: Induction of apoptosis in human HT-29 cells at 0.5 uM after 48 hrs by Hoechst 33258/propidium iodide staining based phase contrast microscopic analysis; format: functional; outline: as §4
HeLa [20] = assay: Antiproliferative activity against human HeLa cells after 24 and 72 hrs by MTT assay; format: functional, cell-based; outline: as §5
HT-29 [21] = assay: Induction of necrosis in human HT-29 cells at 0.5 uM after 48 hrs by Hoechst 33258/propidium iodide staining based phase contrast microscopic analysis; format: functional; outline: as §4
MCF7 [22] = assay: Induction of apoptosis in human MCF7 cells at 0.5 uM after 48 hrs by Hoechst 33258/propidium iodide staining based phase contrast microscopic analysis; format: functional; outline: as §4
Bacillus subtilis [23] = assay: Antimicrobial activity against Bacillus subtilis ATCC 6633 assessed as zone of inhibition at 15 mgby disk diffusion test; format: functional
Micrococcus luteus [24] = assay: Antimicrobial activity against Micrococcus luteus ATCC 9341 assessed as zone of inhibition at 15 mg for 24 hrs at 30 degC by disk diffusion test; format: functional; conditions: ATCC 9341, 24 h, read-out: DIZ
Enterococcus faecalis [25] = assay: Antimicrobial activity against Enterococcus faecalis ATCC 29212 assessed as zone of inhibition at 15 mg for 24 hrs at 37 degC by disk diffusion test; format: functional, organism-based

Question: With NYSTATIN as the compound, how does the inhibition zone (IZ) (Candida tropicalis) read?
Answer: Its inhibition zone (IZ) is 15 mm.

Question: And the inhibition zone (IZ) (Cyberlindnera jadinii)?
Answer: Its inhibition zone (IZ) is 21 mm.

Question: What about the inhibition zone (IZ) (Saccharomyces cerevisiae) of the same compound?
Answer: The inhibition zone (IZ) was 15 mm.

Question: What about the inhibition zone (IZ) (Nakaseomyces glabratus) of the same compound?
Answer: Its inhibition zone (IZ) is 16 mm.

Question: Which results are given for GENTAMICIN?
Answer: inhibition zone (IZ) (Enterococcus faecalis [1]): 11 mm; inhibition zone (IZ) [2]: 17 mm; inhibition zone (IZ) (Staphylococcus aureus): 20 mm; inhibition zone (IZ) (Bacillus thuringiensis): 21 mm; inhibition zone (IZ) (Bacillus subtilis [3]): 20 mm; inhibition zone (IZ) (Salmonella typhimurium): 16 mm; inhibition zone (IZ) (Bacillus cereus): 24 mm; inhibition zone (IZ) (Klebsiella pneumoniae): 19 mm; inhibition zone (IZ) (Micrococcus luteus [4]): 15 mm; inhibition zone (IZ) (Escherichia coli): 21 mm; inhibition zone (IZ) (Pseudomonas aeruginosa): 20 mm; inhibition zone (IZ) (Proteus vulgaris): 24 mm

Question: Which results are given for `CC(=O)O[C@H]1C(=O)[C@@]2(C)[C@H]([C@H](OC(=O)c3ccccc3)[C@]3(O)C[C@H](OC(=O)[C@H](O)[C@@H](NC(=O)c4ccccc4)c4ccccc4)C(C)=C1C3(C)C)[C@]1(OC(C)=O)CO[C@@H]1C[C@@H]2O` [PACLITAXEL]?
Answer: Activity (SAOS-2 [5]): 42%; Activity (SAOS-2 [6]): 1%; Activity (Caco-2 [7]): 52%; IC50 (HL-60 [8]): 0.32 µM; Activity (HL-60 [9]): 0%; IC50 [10]: 0.35 µM; IC50 (HT-29 [11]): 0.29 µM; Activity (MCF7 [12]): 1%; Activity (Caco-2 [13]): 2%; Activity (HeLa [14]): 2%; Activity (HeLa [15]): 44%; IC50 (Caco-2 [16]): 0.31 µM; Activity (HL-60 [17]): 53%; IC50 (MCF7 [18]): 0.33 µM; Activity (HT-29 [19]): 52%; IC50 (HeLa [20]): 0.29 µM; Activity (HT-29 [21]): 2%; Activity (MCF7 [22]): 50%

Question: Which results are given for `CC[C@H]1OC(=O)[C@H](C)[C@@H](O[C@H]2C[C@@](C)(OC)[C@@H](O)[C@H](C)O2)[C@H](C)[C@@H](O[C@@H]2O[C@H](C)C[C@H](N(C)C)[C@H]2O)[C@](C)(O)C[C@@H](C)C(=O)[C@H](C)[C@@H](O)[C@]1(C)O` [ERYTHROMYCIN]?
Answer: diameter of the inhibition zone (DIZ) (Bacillus subtilis [23]): 25 mm; zone of inhibition at 15000 µg/disc (Micrococcus luteus [24]): 30 mm; diameter of the inhibition zone (DIZ) (Enterococcus faecalis [25]): inactive
